Experimental data pooled from the literature.
Lines come from different studies, so protocols differ.
Target: Protein kinase C delta type (PRKCD, Homo sapiens, UniProt Q05655)

COc1cc2ncnc(Nc3ccc(Oc4ccccc4)cc3C)c2cc1OC
inhibition (enzyme activity; inhibitor; 1 µM): 11%

N#Cc1ccc(Nc2ccc3[nH]c(=O)[nH]c3c2)c(Cl)c1
remaining binding (cell-free assay; competition with immobilised ligand; 1 µM): 100%

CC(C)(O)[C@H]1CC[C@H](Nc2ccc3ncc(-c4cccc(C(F)(F)F)c4)n3n2)CC1
remaining activity (enzyme activity; inhibitor; 1 µM): 84.2%

O=C1NC(=O)c2cc(Nc3ccc(F)cc3)c(Nc3ccc(F)cc3)cc21
remaining signal (cell-free assay; 0.5 µM): 98.2%

CCCS(=O)(=O)Nc1ccc(F)c(C(=O)c2c[nH]c3ncc(-c4ccc(Cl)cc4)cc23)c1F
inhibition (enzyme activity; inhibitor; 1 µM): < 20%

C[C@@]1(Cc2ccc(C#N)cc2)C(=O)N(c2cc(Cl)cc(Cl)c2)c2ncc(C(=O)NC3(c4nc(C5CCC5)no4)CC3)n21
remaining binding (cell-free assay; competition with immobilised ligand; 1 µM): 100%

COc1cc(Cl)c(C(=O)N[C@@H](CN[C@H]2CC[C@@H](N)CC2)Cc2ccc(C#N)cc2)cc1-c1ccc(CN[C@H](C)c2ccc(C)cc2)o1
remaining activity (enzyme activity; inhibitor; 1 µM): 100%

Cc1sc(C(=O)NC2COC2)cc1-n1cc(NC(=O)Nc2c(F)cccc2Cl)cn1
remaining activity (enzyme activity; inhibitor; 10 µM): 98%

Cn1cnc(Br)c1C1=CN(c2ncnc3[nH]cnc23)CCS1
inhibition (enzyme activity; inhibitor; radiometric; 2 µM): 93.4%

CSc1cccnc1N1CCN(Cc2nc3ccccc3[nH]2)CC1
remaining binding (cell-free assay; competition with immobilised ligand; 1 µM): 100%

Cc1ccc(C(=O)NCc2ccsc2)cc1C#Cc1cn(C(C)C)c2ncnc(N)c12
activity vs control (enzyme activity; inhibitor; 1 µM): 90%

O=C1Nc2ccc(Cl)cc2C1=Cc1cc(Cl)c(O)c(Cl)c1
remaining signal (cell-free assay; 0.5 µM): 86.7%

CO[C@@H](C)c1c(Nc2ccc([C@@H](N(C)C(=O)C3CCS(=O)(=O)CC3)C(F)(F)F)cc2)cnc2cc(Cl)nn12
remaining binding (cell-free assay; competition with immobilised ligand; 1 µM): 90%

Oc1ccc(-c2nc(-c3ccncc3)c(-c3ccc(F)cc3)[nH]2)cc1
remaining signal (cell-free assay; 0.5 µM): 99.3%

CC(C)(C)c1nc(-c2cccc(NS(=O)(=O)c3c(F)cccc3F)c2F)c(-c2ccnc(N)n2)s1
remaining activity (enzyme activity; inhibitor; radiometric; 1 µM): 119%

CCCOc1ccc(OC)c(F)c1C(=O)c1ccc(C(=O)N[C@@H]2CNC[C@H]2NC(=O)c2ccc3[nH]ncc3c2)cc1
remaining activity (enzyme activity; inhibitor; 50 nM): 103%

CN1CC(Oc2cnc(C#N)cc2-c2ccn3nc(NC(=O)C4CC4)cc3c2)C1
inhibition (enzyme activity; inhibitor; 1 µM): 3%

Cc1ccc(C(=O)Nc2ccc(CN3CCN(C)CC3)c(C(F)(F)F)c2)cc1C#Cc1cnc2cccnn12
remaining activity (enzyme activity; 23.5 nM): 64%

CNCc1ccccc1-c1csc([C@@H](C)Nc2nc(C)nc3cc(OC)c(OC)cc23)c1
remaining binding (cell-free assay; competition with immobilised ligand; 1 µM): 98%

Cn1cncc1C1=CN(c2ncnc3[nH]cnc23)CCS1
inhibition (enzyme activity; inhibitor; radiometric; 50 nM): 12.6%

CC1=C(C#N)C(c2ccc3c(c2)c(NC(=O)c2ccccc2C)nn3C)C(C#N)=C(C)N1
remaining binding (cell-free assay; competition with immobilised ligand; 1 µM): 100%

Cc1ccc(NC(=O)c2ccc(C)c(C(F)(F)F)c2)cc1C#Cc1nn(C2CCC(O)CC2)c2ncnc(N)c12 (stereo not drawn)
remaining signal (cell-free assay; 10 µM): 96%

CC(=O)Nc1c(C(C)=O)c(=O)n(C)c2nc(-c3ccc(Cl)cc3Cl)c(-c3ccc(Cl)cc3)cc12
remaining binding (cell-free assay; competition with immobilised ligand; 1 µM): 100%

N#CCCc1ccc2c(c1)-c1[nH]c3ccc([N+](=O)[O-])cc3c1CC(=O)N2
remaining signal (cell-free assay; 0.5 µM): 74.9%
